Bioassay records as filed in PubChem.
In the library only some 0.9% were active in any assay of this set; here they are far more common.
S1P4 antagonist: S1P4 receptor antagonists, primary screen, cell-based | 220,000 compounds, 0.26% hits | inhibition, % at 4.98 µM | S1P4-expressing cells, antagonist mode, reporter read-out; in the data active means inhibition above about 29%
Target sequence (O95977 whole entry, looked up): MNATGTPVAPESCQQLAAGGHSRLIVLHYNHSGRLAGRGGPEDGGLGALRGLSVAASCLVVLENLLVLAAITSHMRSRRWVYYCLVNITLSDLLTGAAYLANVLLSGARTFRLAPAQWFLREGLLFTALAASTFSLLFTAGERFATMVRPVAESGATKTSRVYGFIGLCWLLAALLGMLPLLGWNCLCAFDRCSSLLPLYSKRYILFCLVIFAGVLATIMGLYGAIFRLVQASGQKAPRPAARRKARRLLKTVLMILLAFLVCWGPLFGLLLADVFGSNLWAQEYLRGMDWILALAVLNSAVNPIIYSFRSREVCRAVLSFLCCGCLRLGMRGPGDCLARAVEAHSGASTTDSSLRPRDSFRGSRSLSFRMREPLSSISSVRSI
S1P3 antagonist: S1P3 receptor antagonists, primary screen, cell-based | Sphingosine 1-phosphate receptor 3 (Homo sapiens), Q99500 | CHO S1P3 NFAT-BLA reporter, FRET fluorescence, antagonist mode | inhibition, % at 4.98 µM | 170,000 compounds, 0.27% hits | AID 485, 2006;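 active means inhibition above the plate cutoff, the mean inhibition of test wells on that plate plus 3 SD, cut at about 28% in these data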;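 further: cells challenged with S1P at its EC80 of 0.8 µM; blue over green emission ratio from cleaved BLA substrate after 4 h stimulation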
S1P4 ag: S1P4 receptor agonists, primary screen, cell-based | Sphingosine 1-phosphate receptor 4 (Homo sapiens), O95977 | S1P4-expressing cell line, agonist reporter assay | activation, % at 4.98 µM | 220,000 compounds, 0.35% hits; in the data active means activation above about 11%
Biofilm kill mix: clotrimazole potentiators killing C. albicans biofilm, primary screen, 4-compound mixtures; C. albicans biofilm persisters + clotrimazole, fluorescence viability; primary screen in compound mixtures of four per well; AID 1242, 2008; 120,000 compounds, 0.02% hits; inhibition, % at 7.6 µM;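 active means inhibition above 30.3% in the primary screen of four-compound pools, then above 30% when the compound was retested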;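 further: compounds exposed to preformed 24 h biofilms for 48 h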
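Test system: C. albicans biofilms. Buffer or medium: RPMI/MOPS medium, pH 7.0. Timing: 48 h compound exposure at 37 °C. Technique: Alamar Blue fluorescence. Evaluation: percent inhibition of biofilm viability.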
MDM2 E3 inh: MDM2-luciferase reporter signal enhancers, primary screen, MDM2 E3 ligase inhibitor project, cell-based, luminescence, 1536-well. E3 ubiquitin-protein ligase Mdm2 (Homo sapiens), Q00987. cell-based MDM2 ubiquitination luciferase reporter, 2 h; 0 = plate control, 100 = twice control, blank-subtracted. signal enhancement, % at 5 µM. 210,000 compounds, 0.11% hits;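 active means signal enhancement of 30% or more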;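 further: luminescence tracks abundance of the self-degrading MDM2-luciferase fusion protein; higher signal means inhibition of MDM2 E3 ligase activity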
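Material: stable MDM2–luciferase fusion reporter cells / Quantity: 2000 cells/well / Dosing: single 5 µM compound dose, 0.2% final DMSO / Buffer or medium: DMEM / Schedule: 4 h cell settling then 2 h compound exposure, 37 °C / Detection: luminescence with SteadyLite reagent, 15 min at room temperature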
S1P4 antag cf: S1P4 receptor antagonists, human, confirmation, cell-based. inhibition, % at 4.98 µM. 520 compounds, 71% hits. AID 1524, 2009. S1P4-expressing cell line, antagonist mode, reporter read-out. shares compounds with S1P4 antagonist; in the data active means inhibition above about 30%
S1P1 antagonist: S1P1 receptor antagonists, human, counter-screen for S1P4 antagonist project, cell-based | cell-based S1P1 antagonist counterscreen, inhibition | 520 compounds, 37% hits | inhibition, % at 4.98 µM | shares compounds with S1P4 antagonist | AID 1564, 2009; in the data active means inhibition above about 40%;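 further: receptor stimulated with S1P near its EC80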
Numbers stand for hits.

`CC(C)NC(=O)CSCc1c(F)cccc1Cl` gave S1P4 antagonist 57, S1P4 ag inactive, Biofilm kill mix inactive, MDM2 E3 inh inactive, S1P4 antag cf inactive and S1P1 antagonist inactive.
For CCc1ccc(OCC(=O)NC(NC(=S)Nc2ccc(Cl)cc2)C(Cl)(Cl)Cl)cc1 (centres undefined) the results were S1P4 antagonist 42, S1P3 antagonist inactive, S1P4 ag inactive, Biofilm kill mix inactive, MDM2 E3 inh inactive, S1P4 antag cf inactive and S1P1 antagonist inactive.
Screening N=c1n(CCN2CCCCC2)c2ccccc2n1CC(O)c1ccc(Cl)c(Cl)c1 (centres undefined) returned S1P4 antagonist 55, S1P4 ag inactive, MDM2 E3 inh inactive, S1P4 antag cf 58 and S1P1 antagonist 59.
Screening O=c1c(Cl)c(Cl)cnn1Cc1ccc(F)cc1 returned S1P4 antagonist 60, S1P3 antagonist inactive, S1P4 ag inactive, Biofilm kill mix inactive, MDM2 E3 inh inactive, S1P4 antag cf 105 and S1P1 antagonist inactive.
For O=C1CN(C(=O)Cn2ncc(Cl)c(Cl)c2=O)c2ccccc2N1 the results were S1P4 antagonist 38, S1P3 antagonist inactive, S1P4 ag inactive, Biofilm kill mix inactive, MDM2 E3 inh inactive, S1P4 antag cf 117 and S1P1 antagonist 69.
For COc1ccc2c(c1)CCCC21SC(NC(C)=O)=NN1C(C)=O (centres undefined) the results were S1P4 antagonist inactive, S1P3 antagonist inactive, S1P4 ag inactive, Biofilm kill mix inactive and MDM2 E3 inh inactive.
CCOC(=O)COc1cc([N+](=O)[O-])cc2cccnc12 was read as S1P4 antagonist inactive, S1P3 antagonist inactive, S1P4 ag inactive, Biofilm kill mix inactive and MDM2 E3 inh inactive.
For O=C(CN1CCN(CC(=O)Nc2ccccc2Cl)CC1)Nc1ccc2c(c1)OCCO2 the results were S1P4 antagonist inactive, S1P3 antagonist inactive, S1P4 ag inactive and MDM2 E3 inh inactive.
Screening CCOC(=O)C1CCCNC1=O (centres undefined) returned S1P4 antagonist inactive, S1P3 antagonist inactive, S1P4 ag inactive, Biofilm kill mix inactive and MDM2 E3 inh inactive.
`O=C(CNC(=O)c1cccs1)OCC(=O)c1ccccc1Cl` gave S1P4 antagonist inactive, S1P3 antagonist inactive, S1P4 ag inactive, Biofilm kill mix inactive and MDM2 E3 inh inactive.
Screening NC(=O)C(=O)N/N=C/c1c(F)c(F)c(F)c(F)c1F returned S1P4 antagonist inactive, S1P3 antagonist inactive, S1P4 ag inactive, Biofilm kill mix inactive and MDM2 E3 inh inactive.
`Cc1n[nH]c(C)c1N1C(=O)c2cccc3c(Br)ccc(c23)C1=O` gave S1P4 antagonist 70, S1P4 ag inactive, Biofilm kill mix inactive, MDM2 E3 inh inactive, S1P4 antag cf 79 and S1P1 antagonist 93.
`COc1ccc(C(=O)c2c(C(F)(F)F)oc3c2C(=O)c2ccccc2C3=O)cc1OC` gave S1P4 antagonist 32.5, S1P4 ag inactive, MDM2 E3 inh inactive, S1P4 antag cf 71.2 and S1P1 antagonist 57.0.
COc1ccc(C=C(c2nc3ccccc3s2)c2nc3ccccc3s2)cc1O was read as S1P4 antagonist 29, S1P3 antagonist inactive, S1P4 ag inactive, Biofilm kill mix inactive, MDM2 E3 inh inactive, S1P4 antag cf 58 and S1P1 antagonist inactive.
For O=C(Nc1ccc(N2CCN(C(=O)c3ccccc3)CC2)cc1)c1ccc([N+](=O)[O-])o1 the results were S1P4 antagonist 83.8, S1P3 antagonist inactive, S1P4 ag inactive, Biofilm kill mix inactive, MDM2 E3 inh inactive, S1P4 antag cf 116.5 and S1P1 antagonist 77.1.
`O=C(Oc1cccnc1)c1ccco1` gave S1P4 antagonist inactive, S1P4 ag inactive and MDM2 E3 inh inactive.
